{"source": "paper PMC9083272", "about": "(RSC Advances, 2018)", "key": {"[1]": {"assay": "Thermodynamic properties of iron", "format": "physicochemical", "settings": "I = 0.15 mol dm^−3 NaCl", "outline": "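Log β came from potentiometric titrations at 25, 37 and 40 °C in 0.15 mol dm−3 NaCl. ΔG was computed as −2.303RT log10 β. ΔH and ΔS per species were taken as the slope and intercept, respectively, of a Van't Hoff plot across the three temperatures. Units: ΔG and ΔH in kJ mol−1, ΔS in kJ mol−1 K−1.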"}, "[2]": {"assay": "Potentiometric titration, protonation constants", "format": "physicochemical", "settings": "I = 0.15 mol dm^−3 NaCl"}, "[3]": {"settings": "cited from earlier work"}, "[4]": {"assay": "Potentiometric determination of complex formation constants", "format": "physicochemical", "settings": "I = 0.15 mol dm^−3 NaCl", "outline": "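Test ligand in 3 × 10−3 mol dm−3 HCl with 0.15 mol dm−3 NaCl, in fresh DI water, titrated with carbonate-free 0.1 mol dm−3 NaOH. Runs: acid alone, ligand alone, and ligand plus Fe(III) at 3 × 10−3, 1.5 × 10−3 or 1 × 10−3 mol dm−3 (metal:ligand 1:1, 1:2, 1:3). Water bath ±0.1 °C, pH glass electrode, pH 2–11, triplicate. Log β refined jointly from the three ratios.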"}, "[5]": {"settings": "298.15 K and 0.05 M, ref Gergely et al. 21"}, "[6]": {"settings": "298.15 K and 0.15 mol dm^−3 NaNO3, ref Angkawijaya et al. 22"}}, "note": "Like-named read-outs stand apart in the source and are kept apart here."}
{"molecule": "NCC(=O)O", "note": "[Gly, glycine]", "values": [{"measurement": "−ΔG", "setting": "[1]; complex [MA2H−2], 25 °C", "result": 8.927, "unit": "kcal/mol"}, {"measurement": "−ΔG", "setting": "[1]; complex [MA2H−2], 37 °C", "result": 10.71, "unit": "kcal/mol"}, {"measurement": "−ΔG", "setting": "[1]; complex [MA2H−2], 40 °C", "result": 11.71, "unit": "kcal/mol"}, {"measurement": "ΔH", "setting": "[1]; complex [MA2H−2]", "result": 43.332, "unit": "kcal/mol"}, {"measurement": "ΔS", "setting": "[1]; complex [MA2H−2]", "result": "−0.73", "unit": "kJ mol^−1 K^−1"}, {"measurement": "−ΔG", "setting": "[1]; complex [MA2H−3], 25 °C", "result": -6.341, "unit": "kcal/mol"}, {"measurement": "−ΔG", "setting": "[1]; complex [MA2H−3], 37 °C", "result": -4.185, "unit": "kcal/mol"}, {"measurement": "−ΔG", "setting": "[1]; complex [MA2H−3], 40 °C", "result": -2.25, "unit": "kcal/mol"}, {"measurement": "ΔH", "setting": "[1]; complex [MA2H−3]", "result": 79.802, "unit": "kcal/mol"}, {"measurement": "ΔS", "setting": "[1]; complex [MA2H−3]", "result": "−1.20", "unit": "kJ mol^−1 K^−1"}, {"measurement": "−ΔG", "setting": "[1]; complex [MA2], 25 °C", "result": 26.104, "unit": "kcal/mol"}, {"measurement": "−ΔG", "setting": "[1]; complex [MA2], 37 °C", "result": 27.727, "unit": "kcal/mol"}, {"measurement": "−ΔG", "setting": "[1]; complex [MA2], 40 °C", "result": 28.265, "unit": "kcal/mol"}, {"measurement": "ΔH", "setting": "[1]; complex [MA2]", "result": 16.12, "unit": "kcal/mol"}, {"measurement": "ΔS", "setting": "[1]; complex [MA2]", "result": "−0.59", "unit": "kJ mol^−1 K^−1"}, {"measurement": "−ΔG", "setting": "[1]; complex [MA3], 25 °C", "result": 37.639, "unit": "kcal/mol"}, {"measurement": "−ΔG", "setting": "[1]; complex [MA3], 37 °C", "result": 40.244, "unit": "kcal/mol"}, {"measurement": "−ΔG", "setting": "[1]; complex [MA3], 40 °C", "result": 40.827, "unit": "kcal/mol"}, {"measurement": "ΔH", "setting": "[1]; complex [MA3]", "result": 26.109, "unit": "kcal/mol"}, {"measurement": "ΔS", "setting": "[1]; complex [MA3]", "result": "−0.89", "unit": "kJ mol^−1 K^−1"}, {"measurement": "−ΔG", "setting": "[1]; complex [MAH−1], 25 °C", "result": 8.475, "unit": "kcal/mol"}, {"measurement": "−ΔG", "setting": "[1]; complex [MAH−1], 37 °C", "result": 9.405, "unit": "kcal/mol"}, {"measurement": "−ΔG", "setting": "[1]; complex [MAH−1], 40 °C", "result": 9.68, "unit": "kcal/mol"}, {"measurement": "ΔH", "setting": "[1]; complex [MAH−1]", "result": 15.23, "unit": "kcal/mol"}, {"measurement": "ΔS", "setting": "[1]; complex [MAH−1]", "result": "−0.33", "unit": "kJ mol^−1 K^−1"}, {"measurement": "−ΔG", "setting": "[1]; complex [MAH−2], 25 °C", "result": 3.172, "unit": "kcal/mol"}, {"measurement": "−ΔG", "setting": "[1]; complex [MAH−2], 37 °C", "result": 4.739, "unit": "kcal/mol"}, {"measurement": "−ΔG", "setting": "[1]; complex [MAH−2], 40 °C", "result": 5.416, "unit": "kcal/mol"}, {"measurement": "ΔH", "setting": "[1]; complex [MAH−2]", "result": 39.888, "unit": "kcal/mol"}, {"measurement": "ΔS", "setting": "[1]; complex [MAH−2]", "result": "−0.60", "unit": "kJ mol^−1 K^−1"}, {"measurement": "−ΔG", "setting": "[1]; complex [MA], 25 °C", "result": 12.51, "unit": "kcal/mol"}, {"measurement": "−ΔG", "setting": "[1]; complex [MA], 37 °C", "result": 13.61, "unit": "kcal/mol"}, {"measurement": "−ΔG", "setting": "[1]; complex [MA], 40 °C", "result": 14.18, "unit": "kcal/mol"}, {"measurement": "ΔH", "setting": "[1]; complex [MA]", "result": 19.01, "unit": "kcal/mol"}, {"measurement": "ΔS", "setting": "[1]; complex [MA]", "result": "−0.44", "unit": "kJ mol^−1 K^−1"}, {"measurement": "pKa1", "setting": "[2]; 25 °C", "result": "2.51(7)"}, {"measurement": "pKa2", "setting": "[2]; 25 °C", "result": "9.68(3)"}, {"measurement": "pKa1", "setting": "[2]; 37 °C", "result": "<2"}, {"measurement": "pKa2", "setting": "[2]; 37 °C", "result": "9.37(1)"}, {"measurement": "pKa1", "setting": "[2]; 40 °C", "result": "<2"}, {"measurement": "pKa2", "setting": "[2]; 40 °C", "result": "9.27(2)"}, {"measurement": "pKa1", "setting": "[3]; [5]", "result": 2.33}, {"measurement": "pKa2", "setting": "[3]; [5]", "result": 9.61}, {"measurement": "pKa1", "setting": "[3]; [6]", "result": 2.32}, {"measurement": "pKa2", "setting": "[3]; [6]", "result": 9.62}, {"measurement": "log β", "setting": "[4]; complex [MA2H−2], 25 °C", "result": "6.54(5)"}, {"measurement": "log β", "setting": "[4]; complex [MA2H−2], 37 °C", "result": "7.55(4)"}, {"measurement": "log β", "setting": "[4]; complex [MA2H−2], 40 °C", "result": "8.17(8)"}, {"measurement": "log β", "setting": "[4]; complex [MA2H−3], 25 °C", "result": "−4.65(11)"}, {"measurement": "log β", "setting": "[4]; complex [MA2H−3], 37 °C", "result": "−2.95(5)"}, {"measurement": "log β", "setting": "[4]; complex [MA2H−3], 40 °C", "result": "−1.57(9)"}, {"measurement": "log β", "setting": "[4]; complex [MA2H−4], 40 °C", "result": "−11.78(10)"}, {"measurement": "log β", "setting": "[4]; complex [MA2], 25 °C", "result": "19.10(11)"}, {"measurement": "log β", "setting": "[4]; complex [MA2], 37 °C", "result": "19.54(10)"}, {"measurement": "log β", "setting": "[4]; complex [MA2], 40 °C", "result": "19.72(13)"}, {"measurement": "log β", "setting": "[4]; complex [MA3], 25 °C", "result": "27.59(9)"}, {"measurement": "log β", "setting": "[4]; complex [MA3], 37 °C", "result": "28.35(3)"}, {"measurement": "log β", "setting": "[4]; complex [MA3], 40 °C", "result": "28.49(14)"}, {"measurement": "log β", "setting": "[4]; complex [MAH−1], 25 °C", "result": "6.21(2)"}, {"measurement": "log β", "setting": "[4]; complex [MAH−1], 37 °C", "result": "6.63(2)"}, {"measurement": "log β", "setting": "[4]; complex [MAH−1], 40 °C", "result": "6.75(5)"}, {"measurement": "log β", "setting": "[4]; complex [MAH−2], 25 °C", "result": "2.32(2)"}, {"measurement": "log β", "setting": "[4]; complex [MAH−2], 37 °C", "result": "3.34(3)"}, {"measurement": "log β", "setting": "[4]; complex [MAH−2], 40 °C", "result": "3.78(8)"}, {"measurement": "log β", "setting": "[4]; complex [MA], 25 °C", "result": "9.17(6)"}, {"measurement": "log β", "setting": "[4]; complex [MA], 37 °C", "result": "9.59(3)"}, {"measurement": "log β", "setting": "[4]; complex [MA], 40 °C", "result": "9.89(11)"}]}
{"molecule": "O=C(O)[C@@H]1CCCN1", "note": "[Pro, reference compound]", "values": [{"measurement": "pKa1", "setting": "[3]; ref Zhu et al. 23", "result": 1.99}]}
